Assay results as given in ChEMBL document CHEMBL3407439, “A facile and novel synthesis of N(2)-, C(6)-substituted pyrazolo[3,4-d]pyrimidine-4 carboxylate derivatives as adenosine receptor antagonists” (Eur J Med Chem, 2015).

Legend:
Adenosine receptor A3 = target: T1, Adenosine receptor A3 (Homo sapiens, UniProt P0DMS8); assay: Displacement of [3H]HEMADO from human adenosine A3 receptor expressed in CHO cells by Top Count analysis; type: cell-based
T1 sequence (P0DMS8 whole entry): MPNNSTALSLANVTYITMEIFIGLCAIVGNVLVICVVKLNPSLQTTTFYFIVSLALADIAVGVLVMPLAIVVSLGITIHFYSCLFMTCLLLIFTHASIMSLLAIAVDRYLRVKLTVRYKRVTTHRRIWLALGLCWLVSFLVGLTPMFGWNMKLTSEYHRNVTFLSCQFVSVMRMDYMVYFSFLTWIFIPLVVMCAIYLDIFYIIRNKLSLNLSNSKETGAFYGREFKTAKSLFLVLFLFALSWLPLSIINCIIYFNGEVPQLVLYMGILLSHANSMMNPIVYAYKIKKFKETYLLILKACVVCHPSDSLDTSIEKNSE
In short: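 Competition against [3H]HEMADO binding at hA3 receptor in CHO cells, 3 h at room temperature; nonspecific binding defined with 100 µM R-PIA.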

Adenosine receptor A1 = target: T2, Adenosine receptor A1 (Homo sapiens, UniProt P30542); assay: Displacement of [3H]CCPA from human adenosine A1 receptor expressed in CHO cells by Top Count analysis; type: cell-based
T2 sequence (P30542 whole entry): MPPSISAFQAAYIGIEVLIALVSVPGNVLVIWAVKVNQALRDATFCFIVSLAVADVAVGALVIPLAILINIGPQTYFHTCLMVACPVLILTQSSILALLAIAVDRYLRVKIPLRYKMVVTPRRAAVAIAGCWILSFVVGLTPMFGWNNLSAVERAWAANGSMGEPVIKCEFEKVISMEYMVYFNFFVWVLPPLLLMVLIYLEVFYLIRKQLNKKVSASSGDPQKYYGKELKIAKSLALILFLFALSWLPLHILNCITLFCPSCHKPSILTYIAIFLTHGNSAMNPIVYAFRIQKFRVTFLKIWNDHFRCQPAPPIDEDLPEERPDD
In short: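 Tritiated-radioligand competition binding at hA1 receptor, 3 h at room temperature; nonspecific binding with 1 mM theophylline. Separation by GF/B glass-fibre filtration, filter radioactivity counted by scintillation (57% efficiency). Ki from competition curves by nonlinear curve fitting.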

Adenosine receptor A2b = target: T3, Adenosine receptor A2b (Homo sapiens, UniProt P29275); assay: Antagonist activity at human adenosine A2B receptor expressed in CHO cells assessed as inhibition of NECA-induced adenylyl cyclase activity; type: functional, cell-based
T3 sequence (P29275 whole entry): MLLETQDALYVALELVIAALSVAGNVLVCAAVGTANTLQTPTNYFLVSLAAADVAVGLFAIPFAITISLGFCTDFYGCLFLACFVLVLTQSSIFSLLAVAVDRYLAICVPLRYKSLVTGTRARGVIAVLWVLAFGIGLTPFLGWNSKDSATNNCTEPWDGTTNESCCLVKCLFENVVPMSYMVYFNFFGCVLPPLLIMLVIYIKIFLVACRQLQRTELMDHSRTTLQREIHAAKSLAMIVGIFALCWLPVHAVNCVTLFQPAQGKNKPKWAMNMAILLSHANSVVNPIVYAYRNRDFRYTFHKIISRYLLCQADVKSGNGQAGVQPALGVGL
In short: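 Membranes from CHO cells transfected with hA2B receptor incubated 20 min with 100 nM NECA, 150,000 cpm [α-32P]ATP and varying antagonist concentrations, in mixture lacking EGTA and NaCl. Ki derived from concentration-dependent inhibition of NECA-stimulated adenylyl cyclase activity; n = 3–6.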

Homo sapiens = species on record: Homo sapiens; assay: Selectivity ratio of Ki for human adenosine A2A receptor to Ki for human adenosine A3 receptor
Adenosine receptor A2a = Adenosine receptor A2a (Homo sapiens, UniProt P29274); assay: Displacement of [3H]NECA from human adenosine A2A receptor expressed in CHO cells by Top Count analysis; type: cell-based
[1] = target: Adenosine receptors; A1 & A3 (Homo sapiens) (UniProt P30542+P0DMS8); assay: Selectivity ratio of Ki for human adenosine A1 receptor to Ki for human adenosine A3 receptor

Sequence of Adenosine receptor A2a (P29274 whole entry): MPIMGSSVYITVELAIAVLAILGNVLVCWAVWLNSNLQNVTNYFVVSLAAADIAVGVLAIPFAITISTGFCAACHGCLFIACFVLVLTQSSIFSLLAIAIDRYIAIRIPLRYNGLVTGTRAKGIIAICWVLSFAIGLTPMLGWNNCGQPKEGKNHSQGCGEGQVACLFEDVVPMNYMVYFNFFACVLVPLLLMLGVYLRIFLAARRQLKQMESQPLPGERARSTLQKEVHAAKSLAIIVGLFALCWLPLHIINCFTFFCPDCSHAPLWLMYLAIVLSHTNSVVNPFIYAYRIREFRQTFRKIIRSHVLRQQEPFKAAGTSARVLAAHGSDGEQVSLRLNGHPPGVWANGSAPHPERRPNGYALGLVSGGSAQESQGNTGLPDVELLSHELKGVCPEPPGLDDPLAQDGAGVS

Row | SMILES | Ki (Adenosine receptor A3) [µM] | Ki (Adenosine receptor A1) [µM] | Ki (Adenosine receptor A2b) [µM] | Ratio Ki (Homo sapiens) | Ki (Adenosine receptor A2a) [µM] | Ratio Ki [1]
1 | CCOC(=O)c1nc(NC(=O)c2ccc(Br)cc2)nc2nn(CCc3ccccc3)cc12 | 3.6 | 2.6 | > 20 | 1.2 | 4.2 | 0.72
2 | CCOC(=O)c1nc(NC(=O)c2ccc(C)cc2)nc2nn(C)cc12 | 100 | > 100 | > 20 | 0.12 | 11.8 | > 1
3 | CCOC(=O)c1nc(NC(=O)Cc2ccccc2)nc2nn(CC(C)(C)C)cc12 | 4.3 | 2.7 | > 20 | 1.3 | 5.7 | 0.62
4 | CCOC(=O)c1nc(NC(=O)c2ccc(F)cc2)nc2nn(C(C)C)cc12 | 5.7 | 2.8 | > 20 | 0.5 | 2.8 | 0.5
5 | CCOC(=O)c1nc(NC(=O)c2ccc(C)cc2)nc2nn(C(C)C)cc12 | 28 | 0.7 | > 20 | 0.1 | 2.3 | 0.02
6 | CCOC(=O)c1nc(NC(=O)c2ccc(C(F)(F)F)cc2)nc2nn(CCc3ccccc3)cc12 | 5.8 | 2.5 | > 20 | 1.3 | 7.5 | 0.5
7 | CCOC(=O)c1nc(NC(=O)c2ccc(C)cc2)nc2nn(CCc3ccccc3)cc12 | 3 | > 100 | > 20 | 2 | 6 | > 33
8 | CCOC(=O)c1nc(NC(=O)c2ccc(C(F)(F)F)cc2)nc2nn(C(C)C)cc12 | > 100 | > 100 | > 20 | – | > 100 | –
9 | CCOC(=O)c1nc(NC(=O)c2ccccc2)nc2nn(CCc3ccccc3)cc12 | 12.2 | 5.1 | > 10 | 0.3 | 3.7 | 0.41
10 | CCOC(=O)c1nc(N(C(=O)c2ccccc2)C(=O)c2ccccc2)nc2nn(C)cc12 | > 100 | > 100 | > 20 | – | > 100 | –
11 | CCOC(=O)c1nc(NC(=O)c2ccc(Cl)c(Cl)c2)nc2nn(CCc3ccccc3)cc12 | 2.2 | > 100 | > 20 | > 46 | > 100 | > 46
12 | CCOC(=O)c1nc(N)nc2nn(C(C)C)cc12 | 14 | 0.9 | > 10 | 0.18 | 2.6 | 0.06
13 | Cn1cc2c(C(N)=O)nc(N)nc2n1 | > 100 | 10.2 | > 20 | – | 3 | –
14 | CCOC(=O)c1nc(NC(=O)c2ccc(C(F)(F)F)cc2)nc2nn(C)cc12 | > 100 | > 100 | > 20 | – | > 100 | –
15 | CCOC(=O)c1nc(N)nc2nn(C)cc12 | 0.9 | 8.8 | > 20 | 2.2 | 2 | 9.7
16 | CCOC(=O)c1nc(NC(=O)c2ccc(F)cc2)nc2nn(CC(C)(C)C)cc12 | 4.3 | 2.7 | > 20 | 1.3 | 5.7 | 0.62
17 | CCOC(=O)c1nc(NC(=O)c2ccccc2)nc2nn(C(C)C)cc12 | 8.6 | 4.3 | > 10 | 0.4 | 3.3 | 0.5
18 | CCOC(=O)c1nc(NC(=O)c2ccc(F)cc2)nc2nn(C)cc12 | > 100 | > 100 | > 20 | < 0.14 | 11.5 | –
19 | CCOC(=O)c1nc(N(C(=O)c2ccc(Br)cc2)C(=O)c2ccc(Br)cc2)nc2nn(C)cc12 | 2.9 | > 100 | > 20 | > 34 | > 100 | > 34
20 | CC(C)(C)Cn1cc2c(C(N)=O)nc(N)nc2n1 | 19.7 | > 90 | > 20 | > 4.1 | > 80 | > 4.6
21 | CCOC(=O)c1nc(N(C(=O)c2ccccc2)C(=O)c2ccccc2)nc2nn(CCc3ccccc3)cc12 | > 100 | > 100 | > 20 | – | > 100 | –

The next lines start with the values.

Row | Ki (Adenosine receptor A3) [µM] | Ki (Adenosine receptor A1) [µM] | Ki (Adenosine receptor A2b) [µM] | Ratio Ki (Homo sapiens) | Ki (Adenosine receptor A2a) [µM] | Ratio Ki [1] | SMILES
22 | 5.4 | 17.7 | > 20 | > 18.5 | > 100 | 3.2 | CCOC(=O)c1nc(N(C(=O)c2ccccc2)C(=O)c2ccccc2)nc2nn(C(C)C)cc12
23 | 6.8 | 5 | > 20 | 0.8 | 6.1 | 0.73 | CCOC(=O)c1nc(NC(=O)c2ccc(F)cc2)nc2nn(CCc3ccccc3)cc12
24 | 14.6 | 5.9 | > 20 | 0.5 | 7.3 | 0.4 | CCOC(=O)c1nc(NC(=O)Cc2ccccc2)nc2nn(C)cc12
25 | 13.3 | 0.6 | > 10 | 0.66 | 8.8 | 0.04 | CCOC(=O)c1nc(NC(=O)Cc2ccccc2)nc2nn(C(C)C)cc12
26 | 10.4 | 4 | > 15 | 0.48 | 5 | 0.38 | CCOC(=O)c1nc(N)nc2nn(CC(C)(C)C)cc12
27 | > 100 | > 100 | > 20 | – | > 100 | – | CCOC(=O)c1nc(N(C(=O)c2ccc(F)c(F)c2)C(=O)c2ccc(F)c(F)c2)nc2nn(C)cc12
28 | > 100 | 8.2 | > 20 | – | 9.2 | – | CC(C)n1cc2c(C(N)=O)nc(N)nc2n1
29 | 18.1 | 3.5 | 60 | 0.26 | 4.8 | 0.19 | CCOC(=O)c1nc(N)nc2nn(CCc3ccccc3)cc12
30 | 10.4 | 0.6 | > 10 | 0.2 | 2.4 | 0.05 | CCOC(=O)c1nc(NC(=O)Cc2ccccc2)nc2nn(CCc3ccccc3)cc12
31 | 32.9 | 40.2 | > 20 | 0.47 | 15.7 | 1.2 | NC(=O)c1nc(N)nc2nn(CCc3ccccc3)cc12
32 | > 100 | 14 | > 20 | < 0.16 | 16.1 | < 0.14 | CCOC(=O)c1nc(NC(=O)c2ccccc2)nc2nn(C)cc12
